CCR6 antagonist – blocks CCL20-driven beta-arrestin recruitment at human CCR6. P51684. CHO-K1 CCR6 PathHunter beta-arrestin, luminescence, CCL20-stimulated. inhibition, % at 20 µM. 340,000 compounds, 0.49% hits;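 active = compounds whose inhibition of the agonist-driven luminescence signal at 20 µM reaches about 50%, limit read from the data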;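 also: cells stimulated with CCL20 at 14 nM final; plate controls were DMSO with CCL20 for no effect and DMSO without agonist for full effect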
Target sequence (P51684 whole entry, looked up): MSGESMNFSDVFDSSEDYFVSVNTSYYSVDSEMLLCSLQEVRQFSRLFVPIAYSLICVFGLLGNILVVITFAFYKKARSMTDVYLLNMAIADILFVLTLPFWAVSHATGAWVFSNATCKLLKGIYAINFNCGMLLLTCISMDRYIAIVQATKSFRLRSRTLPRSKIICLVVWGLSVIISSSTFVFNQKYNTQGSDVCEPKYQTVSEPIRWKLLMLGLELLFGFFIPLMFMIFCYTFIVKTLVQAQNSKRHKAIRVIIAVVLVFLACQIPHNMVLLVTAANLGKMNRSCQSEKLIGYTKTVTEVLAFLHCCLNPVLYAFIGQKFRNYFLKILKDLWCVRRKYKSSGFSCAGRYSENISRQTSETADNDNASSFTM
EBI2 block – EBI2 (human) antagonism. 360,000 compounds, 0.81% hits. EBI2 beta-arrestin recruitment, luminescence, 7a,25-OHC stimulated. AID 651636. inhibition, % at 5 µM. P32249; in the data active = inhibition above about 38%;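 also: enzyme fragment complementation signal reports receptor beta-arrestin coupling in cells; 0% = agonist plus DMSO wells and 100% = wells without agonist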
APJ antagonist – APJ receptor antagonism. P35414. CHO-K1 APJ beta-arrestin complementation, luminescence. inhibition, % at 20 µM. 330,000 compounds, 0.32% hits. AID 2521;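 active = inhibition above about 40% at 20 µM, limit read from the data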;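 also: cells challenged with 10 nM apelin-13 agonist together with compound; plate controls were apelin-13 plus DMSO wells for no effect and DMSO wells lacking apelin-13 for full effect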
CXCR6 inh – CXCR6 (human) receptor inhibition; O00574; CHO-K1 PathHunter CXCR6 beta-arrestin, luminescence; inhibition, % at 20 µM; 360,000 compounds, 0.36% hits; AID 602244; in the data active = inhibition above about 34%, passing the limit was not always enough;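 also: antagonist mode with CXCL16 agonist at 10 nM final; 0% = 10 nM CXCL16 with DMSO and 100% = unstimulated wells without agonist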
APJ ag – APJ receptor agonism; P35414; 330,000 compounds, 0.11% hits; CHO-K1 APJ PathHunter beta-arrestin, luminescence; 0% DMSO wells, 100% apelin; activation, % at 20 µM;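 active = activation more than six SD over the plate average, tested at 20 µM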;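 also: 0% = DMSO alone and 100% = apelin-13 at 10 nM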
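Material: CHO-K1 APJ beta-arrestin complementation cell line; Input: cell density 1000 per well; Incubation: compound stimulation 90 min at 25 °C, detection 60 min; Signal: luminescence from split beta-galactosidase complementation, Galacton Star/Emerald II substrate; Controls: DMSO-only wells as negative, 10 nM Apelin-13 as positive control.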
APJ antag confirm – confirmation of human APJ apelin receptor antagonists | shares compounds with APJ antagonist | 950 compounds, 66% hits | inhibition, % at 20 µM | APJ beta-arrestin recruitment, luminescence, antagonist mode; in the data active = inhibition above about 50%
Numbers without * were called inactive. Shown are actives, neighbours in structure and some others; about 1.5% of the full set was active somewhere.

What do the screens show for `CC1(C)Cc2nc3sc4c(=O)n(Cc5ccccc5)cnc4c3cc2CS1`?
CCR6 antagonist: 12; EBI2 block: 12; APJ antagonist: 59*; CXCR6 inh: 2; APJ ag: -1; APJ antag confirm: 20

How did CCOC(=O)c1c(N)sc(C(O)(C(F)(F)F)C(F)(F)F)c1-c1ccc(F)cc1 do in these assays?
CCR6 antagonist: 0; EBI2 block: -6; APJ antagonist: -14; CXCR6 inh: -3; APJ ag: 2

Results for Cc1ccc2c(c1)C(=O)C(=O)N2c1ccc(Cl)cc1 ?
CCR6 antagonist: 30; EBI2 block: 6; APJ antagonist: 45*; CXCR6 inh: 15; APJ ag: -9; APJ antag confirm: 86*

What do the screens show for `Nc1cc(=O)[nH]c(SCC(=O)N2CCCCC2)n1`?
CCR6 antagonist: 9; EBI2 block: -10; APJ antagonist: -4; CXCR6 inh: 0; APJ ag: 1

What do the screens show for `Cc1ccc(C(=O)CNc2cccc(Cl)c2)cc1`?
CCR6 antagonist: 47; EBI2 block: 15; APJ antagonist: 66*; CXCR6 inh: 20; APJ ag: -9; APJ antag confirm: 77*

What do the screens show for `Cc1cccc(NC(=O)Nc2ccc(Oc3c(F)c(F)c(F)c(F)c3F)cc2)c1`?
CCR6 antagonist: 9; EBI2 block: 8; APJ antagonist: -2; CXCR6 inh: -8; APJ ag: 3

What do the screens show for `CCCCN(CCCC)C(=S)N/N=C/c1c(C)[nH]n(-c2ccccc2)c1=O`?
CCR6 antagonist: 113*; EBI2 block: 49*; APJ antagonist: 75*; CXCR6 inh: 98*; APJ ag: -14; APJ antag confirm: 126*

Results for O=C(CSC1=Nc2ccccc2C2=NC(c3ccccc3)C(=O)N12)NC1CCCCC1 (stereo not drawn) ?
CCR6 antagonist: 43; EBI2 block: 9; APJ antagonist: 14; CXCR6 inh: 30; APJ ag: -11

How did O=C(Cc1ccc(F)cc1)OCC(=O)c1cc2ccccc2o1 do in these assays?
CCR6 antagonist: 89*; EBI2 block: -5; APJ antagonist: 77*; CXCR6 inh: 11; APJ ag: -12; APJ antag confirm: 90*

What do the screens show for `Brc1ccc(N=Nc2ccc3ccccc3n2)cc1`?
CCR6 antagonist: 31; EBI2 block: 43; APJ antagonist: 49*; CXCR6 inh: 16; APJ ag: -13; APJ antag confirm: 54*

Results for O=C(O)c1ccc(N=N/C(=N\Nc2ccc(C(=O)O)cc2)c2ccccc2)cc1 ?
CCR6 antagonist: 49; EBI2 block: 17; APJ antagonist: 55*; CXCR6 inh: 25; APJ ag: -7; APJ antag confirm: 84*

What do the screens show for `COc1ccc(C(=O)OCC(=O)N(Cc2ccccc2)Cc2ccccc2)c(O)c1`?
EBI2 block: 11; CXCR6 inh: 7

How did Cc1ccc(SC2=C(Sc3ccc(C)cc3)C(=O)c3ccccc3C2=O)cc1 do in these assays?
CCR6 antagonist: 45; EBI2 block: 14; APJ antagonist: -11; CXCR6 inh: -9; APJ ag: 9

Results for S=C1NCCc2ccccc2C1c1ccccc1 (stereo not drawn) ?
CCR6 antagonist: 31; EBI2 block: -1; APJ antagonist: 19; CXCR6 inh: 12; APJ ag: -5

What do the screens show for `C[C@H]1CN([C@@H](C)CO)C(=O)c2cccc(NC(=O)Nc3ccc(C(F)(F)F)cc3)c2O[C@@H]1CN(C)Cc1ccc(Cl)c(Cl)c1`?
CCR6 antagonist: -13; EBI2 block: 10; APJ antagonist: -24; CXCR6 inh: -4; APJ ag: -1

Results for O=C1N/C(=C\c2ccccc2)C(O)=C1C=NCc1ccccc1 ?
CCR6 antagonist: 13; EBI2 block: -1; APJ antagonist: 45*; CXCR6 inh: -2; APJ ag: 0; APJ antag confirm: 10

Results for O=C(NCCCn1ccnc1)c1nc(Cn2ccc([N+](=O)[O-])n2)no1 ?
CCR6 antagonist: -7; EBI2 block: -12; APJ antagonist: -4; CXCR6 inh: -4; APJ ag: -1

What do the screens show for `CN(C(=O)CSC1=Nc2ccccc2C2=NC(c3ccccc3)C(=O)N12)C1CCCCC1` (stereo not drawn)?
CCR6 antagonist: 52*; EBI2 block: 21; APJ antagonist: 47*; CXCR6 inh: 47*; APJ ag: -17; APJ antag confirm: 61*

What do the screens show for `C/C(=N\NC(=S)Nc1cccc(C)c1)c1ccccc1`?
CCR6 antagonist: 53*; EBI2 block: 26; APJ antagonist: 44*; CXCR6 inh: 33; APJ ag: -6; APJ antag confirm: 91*

How did Cc1cc(C)n(-c2nc(SCCN(C)C)c3c4c(sc3n2)CCCC4)n1 do in these assays?
CCR6 antagonist: 19; EBI2 block: -8; APJ antagonist: 49*; CXCR6 inh: 2; APJ ag: -11; APJ antag confirm: 38

What do the screens show for `CCCCNc1c(-c2ccc(OC)c(SC(C)CC)c2)nc2ccc(Cl)cn12` (stereo not drawn)?
CCR6 antagonist: -4; EBI2 block: 21; APJ antagonist: -14; CXCR6 inh: -7; APJ ag: -1

Results for Cc1ccc(C(=O)OCC(=O)Nc2ccc(C(N)=O)cc2)s1 ?
CCR6 antagonist: 6; EBI2 block: -9; APJ antagonist: -33; CXCR6 inh: -2; APJ ag: -3

What do the screens show for `Cc1ccc(C(C[N+](=O)[O-])c2c(C)[nH]n(-c3ccccc3)c2=O)cc1` (stereo not drawn)?
CCR6 antagonist: 25; EBI2 block: -2; APJ antagonist: 0; CXCR6 inh: 6; APJ ag: 4

What do the screens show for `CCSC1=N/C(=C\c2ccc(C(=O)O)cc2)C(=O)S1`?
CCR6 antagonist: 19; EBI2 block: 0; APJ antagonist: 19; CXCR6 inh: 4; APJ ag: -5

How did Cc1ccc(/C(=N/Nc2ncnc3ccccc23)C(=O)O)cc1 do in these assays?
CCR6 antagonist: -4; EBI2 block: -3; APJ antagonist: 0; CXCR6 inh: 0; APJ ag: 3

What do the screens show for `Cc1[nH]n(C(N)=S)c(=O)c1N=Nc1ccc(S(=O)(=O)N2CCCC2)cc1`?
CCR6 antagonist: 47; EBI2 block: 4; APJ antagonist: 57*; CXCR6 inh: 28; APJ ag: -13; APJ antag confirm: 80*

How did CCCCC(CC)CO (stereo not drawn) do in these assays?
CCR6 antagonist: -9; EBI2 block: -3; APJ antagonist: 10; CXCR6 inh: -2; APJ ag: -4

Screening data: PubChem, Sanford-Burnham Center for Chemical Genomics
